These results are taken from ChEMBL document CHEMBL1641437, “New furin inhibitors based on weakly basic amidinohydrazones” (Bioorg Med Chem Lett, 2011).

The target in one test is Furin (Homo sapiens, UniProt P09958). In words: Inhibition of human recombinant furin by fluorescence plate reader analysis. The gist of the method:
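Recombinant human furin, 0.95 nM, with fluorogenic pyroGlu-Arg-Thr-Lys-Arg-AMC at 5, 20 and 50 substrate concentrations, in 100 mM HEPES pH 7.0 with 0.2% Triton X-100, 2 mM CaCl2, 0.02% sodium azide, 1 mg/mL BSA; room temperature. AMC release read by fluorescence (ex 380, em 460 nm); Ki obtained by Dixon plot.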

The target of another test is Prothrombin (Homo sapiens, UniProt P00734). In words: Inhibition of thrombin.
The next test addresses Coagulation factor X (Homo sapiens, UniProt P00742). In words: Inhibition of factor 10a.
The target of a further test is Plasminogen (Homo sapiens, UniProt P00747). In words: Inhibition of plasmin.
Chain of Plasminogen (P00747 97-580 limits assumed): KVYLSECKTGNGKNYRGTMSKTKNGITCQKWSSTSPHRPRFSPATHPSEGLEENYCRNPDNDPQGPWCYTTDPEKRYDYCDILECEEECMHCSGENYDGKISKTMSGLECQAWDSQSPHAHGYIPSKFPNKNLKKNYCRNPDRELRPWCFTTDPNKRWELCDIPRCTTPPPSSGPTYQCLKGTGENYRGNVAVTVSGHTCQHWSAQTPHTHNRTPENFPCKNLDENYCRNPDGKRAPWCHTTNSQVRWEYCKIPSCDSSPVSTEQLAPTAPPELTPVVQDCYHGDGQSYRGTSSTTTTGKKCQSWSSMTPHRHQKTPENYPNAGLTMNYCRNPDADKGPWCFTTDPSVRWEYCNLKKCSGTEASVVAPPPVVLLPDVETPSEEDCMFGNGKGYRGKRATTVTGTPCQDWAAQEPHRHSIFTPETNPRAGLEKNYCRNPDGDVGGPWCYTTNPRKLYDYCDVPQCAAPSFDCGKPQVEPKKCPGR
Chain of Plasminogen (P00747 581-810 limits assumed): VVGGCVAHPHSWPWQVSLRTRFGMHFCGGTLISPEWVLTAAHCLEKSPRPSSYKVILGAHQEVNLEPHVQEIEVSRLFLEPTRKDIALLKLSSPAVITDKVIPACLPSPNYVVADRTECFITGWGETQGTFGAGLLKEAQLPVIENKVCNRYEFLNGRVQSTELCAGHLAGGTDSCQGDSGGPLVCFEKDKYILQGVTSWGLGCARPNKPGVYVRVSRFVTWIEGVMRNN
Test [1] is described as follows: Inhibition of trypsin.
The target of test [2] is T1, Subtilisin Carlsberg (Bacillus licheniformis) (UniProt P00780).
T1 sequence (whole entry): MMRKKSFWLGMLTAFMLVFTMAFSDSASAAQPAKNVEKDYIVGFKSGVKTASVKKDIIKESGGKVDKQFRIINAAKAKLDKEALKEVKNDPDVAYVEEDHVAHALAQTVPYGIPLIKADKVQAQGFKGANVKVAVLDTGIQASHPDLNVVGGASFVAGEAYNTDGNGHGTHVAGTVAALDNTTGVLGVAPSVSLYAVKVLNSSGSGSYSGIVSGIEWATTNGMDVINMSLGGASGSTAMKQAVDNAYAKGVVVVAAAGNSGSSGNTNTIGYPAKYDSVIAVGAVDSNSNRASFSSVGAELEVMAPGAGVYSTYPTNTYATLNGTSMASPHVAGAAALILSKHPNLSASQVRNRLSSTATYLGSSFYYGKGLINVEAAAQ
In words: Inhibition of Bacillus licheniformis subtilisin at 100 uM relative to control.

Chain of Furin (P09958 whole entry): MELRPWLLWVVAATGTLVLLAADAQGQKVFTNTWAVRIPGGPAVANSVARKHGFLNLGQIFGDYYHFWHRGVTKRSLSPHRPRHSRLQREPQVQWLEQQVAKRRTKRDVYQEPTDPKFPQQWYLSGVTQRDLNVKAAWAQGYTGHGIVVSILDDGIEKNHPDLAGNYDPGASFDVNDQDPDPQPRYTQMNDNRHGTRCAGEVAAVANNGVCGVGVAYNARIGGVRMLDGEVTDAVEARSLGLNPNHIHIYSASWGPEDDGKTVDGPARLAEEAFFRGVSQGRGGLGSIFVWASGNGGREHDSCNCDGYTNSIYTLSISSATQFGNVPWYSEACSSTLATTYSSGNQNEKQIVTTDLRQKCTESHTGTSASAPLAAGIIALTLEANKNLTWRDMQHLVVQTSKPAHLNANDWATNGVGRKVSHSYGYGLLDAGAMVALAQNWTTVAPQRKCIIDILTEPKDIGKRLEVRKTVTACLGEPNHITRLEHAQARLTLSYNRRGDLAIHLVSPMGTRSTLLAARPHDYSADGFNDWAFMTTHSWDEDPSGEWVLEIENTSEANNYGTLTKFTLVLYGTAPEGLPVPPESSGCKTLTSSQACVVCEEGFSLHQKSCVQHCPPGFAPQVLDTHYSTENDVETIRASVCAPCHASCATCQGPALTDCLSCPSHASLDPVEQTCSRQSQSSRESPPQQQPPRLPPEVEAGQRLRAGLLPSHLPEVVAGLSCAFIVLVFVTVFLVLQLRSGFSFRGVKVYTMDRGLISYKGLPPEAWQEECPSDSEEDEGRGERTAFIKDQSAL
Chain of Coagulation factor X (P00742 41-179 limits assumed): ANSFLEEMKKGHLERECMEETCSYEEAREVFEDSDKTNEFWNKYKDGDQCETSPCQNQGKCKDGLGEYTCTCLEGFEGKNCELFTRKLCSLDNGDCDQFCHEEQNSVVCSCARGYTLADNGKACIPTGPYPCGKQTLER
Chain of Coagulation factor X (P00742 235-488 limits assumed): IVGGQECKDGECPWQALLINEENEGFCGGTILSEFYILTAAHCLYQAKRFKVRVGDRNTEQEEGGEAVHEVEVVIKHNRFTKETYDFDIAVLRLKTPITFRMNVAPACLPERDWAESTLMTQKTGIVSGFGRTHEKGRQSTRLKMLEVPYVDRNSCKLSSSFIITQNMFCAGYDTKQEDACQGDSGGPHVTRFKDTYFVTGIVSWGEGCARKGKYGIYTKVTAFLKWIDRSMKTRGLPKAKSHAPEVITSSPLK

For `C/C(=N/NC(=N)N)c1cc(NC(=O)COc2ccccc2)cc(/C(C)=N/NC(=N)N)c1`, the Ki on Furin was determined as 5.61 µM.

Consider `C/C(=N\NC(=N)N)c1cc(NC(=O)CCCCCNC(=N)N)cc(/C(C)=N/NC(=N)N)c1`, for which the Ki amounted to 1000 µM at Prothrombin; 1000 µM on Coagulation factor X; 1000 µM on Plasminogen; 110 µM in test [1]; 1.42 µM on Furin.

The compound `C/C(=N\NC(=N)N)c1cccc(/C(C)=N/NC(=N)N)c1` came in with an inhibition in test [2] of 0%. Further, the Ki on Furin turned out to be 4.78 µM.

In the case of `C/C(=N\NC(=N)N)c1cc(N)cc(/C(C)=N/NC(=N)N)c1`, on Furin, the Ki was 1.82 µM.

Take `N=C(N)NNC(=O)c1cccc(C(=O)NNC(=N)N)c1`: the Ki on Furin stood at 27.9 µM.

For `C/C(=N\NC(=N)N)c1cc(NC(=O)CCCNC(=N)N)cc(/C(C)=N/NC(=N)N)c1`, the Ki on Prothrombin came to 800 µM; on Coagulation factor X, 16 µM; on Plasminogen it was 1000 µM; in test [1], 2.8 µM; at Furin it was 0.46 µM. In test [2], this compound had an inhibition of 7.9%.

As to `C/C(=N\NC(=N)N)c1cc(NC(=O)[C@H](N)CCCNC(=N)N)cc(/C(C)=N/NC(=N)N)c1`, the Ki turned out to be 1000 µM at Prothrombin; 1000 µM at Coagulation factor X; 1000 µM on Plasminogen; 68 µM in test [1]; 1.13 µM on Furin.

For `N=C(N)NNC(=O)c1ccccc1`, the Ki on Furin is 376 µM.

Consider `C/C(=N/NC(=N)N)c1cc(OCC(=O)Nc2cc(/C(C)=N\NC(=N)N)cc(/C(C)=N/NC(=N)N)c2)cc(/C(C)=N\NC(=N)N)c1`, for which the Ki on Prothrombin came out at 0.86 µM; on Furin it was 0.58 µM.

As for `N=C(N)N/N=C/c1ccc(/C=N/NC(=N)N)cc1`, the Ki on Prothrombin amounted to 68 µM; on Furin, 1.47 µM. The inhibition in test [2] is 0%.

Turning to `C/C(=N\NC(=N)N)c1cc(NS(=O)(=O)c2ccccc2)cc(/C(C)=N/NC(=N)N)c1`, the Ki at Prothrombin stood at 32 µM; on Coagulation factor X it was 80 µM; on Plasminogen it was 400 µM; in test [1] it was 59 µM; on Furin, 1.55 µM.

`C/C(=N\NC(=N)N)c1cc(NC(=O)CCCCNC(=N)N)cc(/C(C)=N/NC(=N)N)c1`: the Ki was determined as 1000 µM at Prothrombin; 1000 µM on Coagulation factor X; 1000 µM on Plasminogen; 23 µM in test [1]; 1.04 µM at Furin.

For the compound `C/C(=N\NC(=N)N)c1ccc(/C(C)=N/NC(=N)N)cc1`, the Ki at Prothrombin stood at 786 µM; on Furin it was 1.84 µM. In test [2], this compound showed an inhibition of 7.9%.

Regarding `C/C(=N\NC(=N)N)c1cc(NC(=O)CCCN)cc(/C(C)=N/NC(=N)N)c1`, the Ki on Prothrombin is 1000 µM; at Coagulation factor X, 1000 µM; at Plasminogen, 110 µM; in test [1], 12 µM; at Furin it was 1.2 µM.

As for `C/C(=N/NC(=N)N)c1cc(OCC(=O)Nc2ccccc2)cc(/C(C)=N\NC(=N)N)c1`, the Ki at Furin is 1.35 µM.

As to `C/C(=N\NC(=N)N)c1ccc(Oc2ccc(/C(C)=N/NC(=N)N)cc2)cc1`, the Ki at Furin was determined as 44 µM.

`C/C(=N/NC(=N)N)c1cc(NC(=O)COc2ccc(/C(C)=N/NC(=N)N)cc2)cc(/C(C)=N/NC(=N)N)c1`: the Ki at Furin was 1.94 µM.

As to `N=C(N)N/N=C/c1ccccc1`, the Ki at Furin is above 500 µM.

The compound `N=C(N)N/N=C/c1cccc(/C=N/NC(=N)N)c1` gave an inhibition in test [2] of 4.4%. For the same compound, the Ki on Furin stood at 11.5 µM.

Regarding `C/C(=N\NC(=N)N)c1ccccc1`, on Furin, the Ki came out at 273 µM.

`C/C(=N/NC(=N)N)c1cccc(OCC(=O)Nc2cc(/C(C)=N\NC(=N)N)cc(/C(C)=N/NC(=N)N)c2)c1`: the Ki on Furin was 1.46 µM.

For the compound `NC(N)=NNC(=O)c1ccc(C(=O)NN=C(N)N)cc1`, the Ki on Prothrombin is 1000 µM; on Furin it was 173 µM.

As to `C/C(=N/NC(=N)N)c1cc(NC(=O)CC(=O)Nc2cc(/C(C)=N/NC(=N)N)cc(/C(C)=N/NC(=N)N)c2)cc(/C(C)=N/NC(=N)N)c1`, the inhibition in test [2] is 7.7%. At Furin, the Ki came to 1.13 µM.

Turning to `N=C(N)N/N=C1\C/C(=N\NC(=N)N)c2ccccc21`, on Furin, the Ki turned out to be 17.3 µM.
